From ChEMBL document CHEMBL4765303, “Synthesis and evaluation of butein derivatives for in vitro and in vivo inflammatory response suppression in lymphedema” (Eur J Med Chem, 2020)
≈ marks a conversion by molar mass, not a printed value. Calls of active or inactive are those of the source. The calls are words filed in the database; no cut-off is given here.

Key:
[1] = Inhibition of LPS stimulated TNF alpha production in Balb/c mouse peritoneal macrophages at 20 uM measured by ELISA plate reader method; assay type: functional; conditions: Macrophage
Procedure, shortened: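 Thioglycollate-elicited peritoneal exudate cells from male Balb/c mice, adherent fraction after overnight plating at 37 °C. Cells stimulated with 100 ng/mL LPS for 24 h with compound at 20 µM. Supernatant TNF-α measured by ELISA. Mean ± SD, n = 3.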

[2] = Inhibition of LPS stimulated TNF alpha production in Balb/c mouse peritoneal macrophages measured by ELISA plate reader method; assay type: functional; conditions: Macrophage
[3] = Metabolic stability in mouse liver microsomes assessed as percentage of compound remaining after 30 mins; assay type: ADME, Microsome; conditions: read-out: Stabilty
Procedure, shortened: (§1)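 Phase I stability in liver microsomes from mouse, rat and human. Percent of compound remaining measured 30 min after reaction. Buspirone included as a control metabolized in Phase I.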

[4] = Metabolic stability in rat liver microsomes assessed as percentage of compound remaining after 30 mins; assay type: ADME, Microsome; conditions: read-out: Stabilty; procedure, shortened: as §1
[5] = Metabolic stability in human liver microsomes assessed as percentage of compound remaining after 30 mins; assay type: ADME, Microsome; conditions: read-out: Stabilty; procedure, shortened: as §1
[6] = Dissociation constant, pKa of compound; assay type: physicochemical
[7] = Kinetic solubility of compound in water; assay type: physicochemical; conditions: read-out: Kinetic_solubility
Mus musculus [8] = test: Antiinflammatory activity in orally dosed surgical-induced lymphedema ICR mouse model assessed as reduction in lymphedema volume administered for 7 days before surgery and measured 7 days after surgery relative to control; assay type: functional; conditions: time 14 day
Procedure, shortened: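 Lymphedema induced in the right lower limb of anesthetized male ICR mice by removing the superficial inguinal, popliteal and deep inguinal lymph nodes and a femoral lymphatic vessel, with limited cautery. Oral dosing at 100 mg/kg/day started 7 days before surgery and continued every 2 days afterwards. Limb volume measured by caliper on day 7 by blinded observers and compared with vehicle.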

[9] = Tmax in CD-1 mouse at 1 mg/kg, iv measured upto 1440 mins by LC/MS/MS analysis; assay type: ADME, organism-based; conditions: in vivo
Procedure, shortened: (§2)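 Male CD-1 mice, 5 weeks old, dosed once, either by tail vein at 1 mg/kg or orally at 20 mg/kg or 100 mg/kg. Plasma levels give Cmax, Tmax and AUC. Values are mean ± SD from three mice. A prodrug is quantified through its main metabolite, the parent compound (LOQ <1 ng/mL).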

[10] = Tmax in CD-1 mouse at 20 mg/kg, po measured upto 1440 mins by LC/MS/MS analysis; assay type: ADME, organism-based; conditions: in vivo; procedure, shortened: as §2
[11] = Tmax in CD-1 mouse at 100 mg/kg, po measured upto 1440 mins by LC/MS/MS analysis; assay type: ADME, organism-based; conditions: in vivo; procedure, shortened: as §2
[12] = Cmax in CD-1 mouse at 1 mg/kg, iv measured upto 1440 mins by LC/MS/MS analysis; assay type: ADME, organism-based; design: route intravenous, dose 1 mg/kg, time <=1440; conditions: in vivo; procedure, shortened: as §2
[13] = Cmax in CD-1 mouse at 20 mg/kg, po measured upto 1440 mins by LC/MS/MS analysis; assay type: ADME, organism-based; design: route oral, dose 20 mg/kg, time <=1440; conditions: in vivo; procedure, shortened: as §2
[14] = Cmax in CD-1 mouse at 100 mg/kg, po measured upto 1440 mins by LC/MS/MS analysis; assay type: ADME, organism-based; design: route oral, dose 100 mg/kg, time <=1440; conditions: in vivo; procedure, shortened: as §2
[15] = AUC (0 to infinity) in CD-1 mouse at 1 mg/kg, iv measured upto 1440 mins by LC/MS/MS analysis; assay type: ADME, organism-based; design: route intravenous, dose 1 mg/kg, time <=1440; conditions: in vivo, 24 h; procedure, shortened: as §2
[16] = AUC (0 to infinity) in CD-1 mouse at 20 mg/kg, po measured upto 1440 mins by LC/MS/MS analysis; assay type: ADME, organism-based; design: route oral, dose 20 mg/kg, time <=1440; conditions: in vivo, 24 h; procedure, shortened: as §2
[17] = AUC (0 to infinity) in CD-1 mouse at 100 mg/kg, po measured upto 1440 mins by LC/MS/MS analysis; assay type: ADME, organism-based; design: route oral, dose 100 mg/kg, time <=1440; conditions: in vivo; procedure, shortened: as §2
Mus musculus [18] = test: Antiinflammatory activity in orally dosed surgical-induced lymphedema ICR mouse model assessed as reduction in neutrophil infiltration administered for 7 days before surgery and measured 7 days after surgery; assay type: functional, organism-based; conditions: time 14.0 day
Procedure, shortened: (§3)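 Surgical lymphedema model in male ICR mice with oral pretreatment starting 7 days before surgery. Right hind-limb tissue taken 15–25 mm distal on day 7 post-surgery and H&E-stained to assess dermal tissue and neutrophils. Groups: normal, vehicle, treated.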

Mus musculus [19] = test: Antiinflammatory activity in orally dosed surgical-induced lymphedema ICR mouse model assessed as reduction in dermal layer lymphedema tissue administered for 7 days before surgery and measured 7 days after surgery; assay type: functional, organism-based; conditions: time 14.0 day; procedure, shortened: as §3
Mus musculus [20] = test: Antiinflammatory activity in orally dosed surgical-induced lymphedema ICR mouse model assessed as reduction in TNF-alpha mRNA expression administered 7 days before surgery and measured 7 days after surgery by RT-PCR analysis; assay type: functional, organism-based; conditions: time 14.0 day
Mus musculus [21] = test: Antiinflammatory activity in orally dosed surgical-induced lymphedema ICR mouse model assessed as reduction in PPARgamma expression administered 7 days before surgery and measured 7 days after surgery by Western blot analysis; assay type: functional, organism-based; conditions: time 14.0 day
Mus musculus [22] = test: Antiinflammatory activity in orally dosed surgical-induced lymphedema ICR mouse model assessed as reduction in PPARgamma expression administered 7 days before surgery and measured 7 days after surgery by immunofluorescence analysis; assay type: functional, organism-based; conditions: time 14.0 day
Procedure, shortened: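 Surgical lymphedema in male ICR mice with oral pretreatment. Limb tissue harvested on day 7 post-surgery. Sections immunostained with anti-mouse PPARγ, Alexa Fluor 488 secondary and DAPI, then examined by fluorescence microscopy.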

Mus musculus [23] = test: Antiinflammatory activity in orally dosed surgical-induced lymphedema ICR mouse model assessed as reduction in Fabp4 administered 7 days before surgery and measured 7 days after surgery by Western blot analysis; assay type: functional, organism-based; conditions: time 14.0 day
[24] = Oral bioavailability in CD-1 mouse at 20 mg/kg measured upto 1440 mins by LC/MS/MS analysis; assay type: ADME, organism-based; conditions: in vivo, 24 h
Procedure, shortened: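 Male CD-1 mice (5 weeks) dosed orally at 20 mg/kg, with a 1 mg/kg tail-vein reference group. Bioavailability calculated as (AUCpo/AUCiv) × 100. Mean ± SD, three mice.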

Mus musculus [25] = test: Antiinflammatory activity in orally dosed surgical-induced lymphedema ICR mouse model assessed as reduction in PPARgamma mRNA expression administered 7 days before surgery and measured 7 days after surgery by RT-PCR analysis; assay type: functional, organism-based; conditions: time 14.0 day
Mus musculus [26] = test: Antiinflammatory activity in orally dosed surgical-induced lymphedema ICR mouse model assessed as reduction in Fabp4 mRNA expression administered 7 days before surgery and measured 7 days after surgery by RT-PCR analysis; assay type: functional, organism-based; conditions: time 14.0 day
Mus musculus [27] = test: Antiinflammatory activity in orally dosed surgical-induced lymphedema ICR mouse model assessed as reduction in TNF-alpha expression administered 7 days before surgery and measured 7 days after surgery; conditions: time 14.0 day

## O=C(/C=C/c1ccc(O)c(O)c1)c1ccc(O)cc1F
[1]
  inhibition at 20 µM: 32%

## COc1ccc(C(=O)Oc2cc(O)ccc2C(=O)/C=C/c2ccc(O)c(O)c2)cc1
[2]
  IC50: 20.8 µM

## O=C(/C=C/c1ccc(O)c(O)c1)c1ccc(Cl)cc1
[1]
  inhibition at 20 µM: 62%
[2]
  IC50: 17.3 µM
[3]
  remaining at 0.5 h: 7.26%
[4]
  remaining at 0.5 h: 21.1%
[5]
  remaining at 0.5 h: 38%
[6]
  pKa: 9.23
[7]
  solubility kinetic: 28 µg/mL (≈ 102 µM)
Mus musculus [8]
  inhibition (INH): 53%

## CC(C)Oc1cc(O)ccc1C(=O)/C=C/c1ccc(O)c(O)c1
[1]
  inhibition at 20 µM: 64%

## O=C(/C=C/c1ccc(F)c(O)c1)c1ccc(O)cc1O
[1]
  inhibition at 20 µM: 22%

## O=C(Oc1cc(O)ccc1C(=O)/C=C/c1ccc(O)c(O)c1)c1ccccc1
[1]
  inhibition at 20 µM: 51%
[2]
  IC50: 14.6 µM
[3]
  remaining at 0.5 h: 4%
[4]
  remaining at 0.5 h: 7%
[5]
  remaining at 0.5 h: 2%
[6]
  pKa: 3.38
[7]
  solubility kinetic: 136 µg/mL (≈ 361 µM)
[9]
  Tmax: 12 min
[10]
  Tmax: 24 min
[11]
  Tmax: 24 min
[12]
  Cmax: 110 ng/mL
[13]
  Cmax: 83 ng/mL
[14]
  Cmax: 1600 ng/mL
[15]
  AUC: 163 ng·h/mL
[16]
  AUC: 141 ng·h/mL
[17]; mouse, 24 h
  AUC: 1224 ng·h/mL
Mus musculus [8]
  inhibition (INH): 70%
Mus musculus [18]
  inhibition: Active
Mus musculus [19]
  inhibition: Active
Mus musculus [20]
  inhibition: Active
Mus musculus [21]
  inhibition: Active
Mus musculus [22]
  inhibition: Active
Mus musculus [23]
  inhibition: Active
[24]
  F: 4%
Mus musculus [25]
  inhibition: Active
Mus musculus [26]
  inhibition: Active
Mus musculus [27]
  inhibition: Active

## O=C(Oc1cc(O)ccc1C(=O)/C=C/c1ccc(O)c(O)c1)c1ccc(Cl)cc1
[2]
  IC50: 17.9 µM

## Cc1cc(O)ccc1C(=O)/C=C/c1ccc(O)c(O)c1
[1]
  inhibition at 20 µM: 41%
[2]
  IC50: 48.4 µM

## Cc1ccc(C(=O)Oc2cc(O)ccc2C(=O)/C=C/c2ccc(O)c(O)c2)cc1
[2]
  IC50: 18.9 µM

## Cc1ccc(C(=O)/C=C/c2ccc(O)c(O)c2)cc1
[1]
  inhibition at 20 µM: 61%
[2]
  IC50: 18.6 µM

## CC(=O)Oc1ccc(C(=O)/C=C/c2ccc(OC(C)=O)c(OC(C)=O)c2)c(OC(C)=O)c1
[1]
  inhibition at 20 µM: 73%
[2]
  IC50: 12.8 µM

## O=C1CC2(CCCC2)CC(=O)N1CCCCN1CCN(c2ncccn2)CC1 [BUSPIRONE]
[3]
  remaining at 0.5 h: 0.0183%
[4]
  remaining at 0.5 h: 0.0928%
[5]
  remaining at 0.5 h: 4.7%

## O=C(/C=C/c1ccc(O)c(O)c1)c1ccc(O)cc1O [BUTEIN]
[1]
  inhibition at 20 µM: 20%
[2]
  IC50: 43.3 µM
[3]
  remaining at 0.5 h: 9.93%
[4]
  remaining at 0.5 h: 18.1%
[5]
  remaining at 0.5 h: 61.6%
[6]
  pKa: 7.96
[7]
  solubility kinetic: 21 µg/mL (≈ 77.1 µM)
[9]
  Tmax: 6 min
[10]
  Tmax: 18 min
[11]
  Tmax: 18 min
[12]
  Cmax: 41 ng/mL
[13]
  Cmax: 43 ng/mL
[14]
  Cmax: 601 ng/mL
[15]
  AUC: 6.7 ng·h/mL
[16]
  AUC: 21 ng·h/mL
[17]; CD-1, mouse
  AUC(0-inf): 251 ng·h/mL
Mus musculus [8]
  inhibition (INH): 52%
Mus musculus [18]
  inhibition: Active
Mus musculus [19]
  inhibition: Active
Mus musculus [20]
  inhibition: Active
Mus musculus [21]
  inhibition: Active
Mus musculus [22]
  inhibition: Active
Mus musculus [23]
  inhibition: Active
Mus musculus [25]
  inhibition: Active
Mus musculus [26]
  inhibition: Active
Mus musculus [27]
  inhibition: Active
